Broadly, the inhibition is the relative decrease from the control value, in per cent. As usually defined, the IC50 is the concentration that inhibits the measured activity by half. Low readings indicate greater potency, high ones weaker potency.

The target in test [1] is Histone acetyltransferase KAT5 (Homo sapiens) (UniProt Q92993). In words: Inhibition of Tip60-mediated histone H4 acetylation in human HeLa nuclear extracts at 50 uM after 15 mins by ELISA. Summed up: (§1)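 HeLa nuclear extract (Dignam method) at 2.5 µg/mL final protein as enzyme source. Biotinylated H3 (aa 1–21) or H4 (aa 2–24) peptide immobilized on streptavidin. Reaction run 15 min in 50 mM HEPES pH 7.4, 0.01% Triton X-100, 0.1 mM EDTA, BSA, 1 mM DTT. Anti-acetyl-lysine ELISA readout. Triplicates, normalized to no-inhibitor and no-enzyme controls.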

Test [2] has the same target. In words: Inhibition of Tip60-mediated histone H3 acetylation in human HeLa nuclear extracts at 200 uM after 15 mins by ELISA. Summed up: as §1
For orientation: An ELISA detects its analyte on a solid surface through an enzyme-linked reagent.

Test [3] has the same target. The test is described as follows: Inhibition of Tip60-mediated histone H4 acetylation in human HeLa nuclear extracts at 200 uM after 15 mins by ELISA. Summed up:
as §1

The target is the same in test [4]. In words: Inhibition of Tip60-mediated histone H3 acetylation in human HeLa nuclear extracts at 50 uM after 15 mins by ELISA. In outline:
as §1

The target is the same in test [5]. In words: Inhibition of His-tagged human recombinant Tip60 expressed in Escherichia coli BL21(DE3) cells using [14C][…] and histone H4 as substrate at 200 uM after 5 mins by scintillation counting. In outline: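 Single-point screen at 200 µM inhibitor: 100 nM Tip60, 10 µM [14C]Ac-CoA, 100 µM H4-20 peptide in 50 mM HEPES pH 8.0, 0.1 mM EDTA, BSA, 1 mM DTT, 0.1% Triton X-100, 2% DMSO. Components equilibrated 5 min at 30 °C before enzyme start. Products spotted on P81 paper, washed with bicarbonate, counted by scintillation. No-enzyme background subtracted.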

In test [6] the target is Histone acetyltransferase p300 (Homo sapiens) (UniProt Q09472). The test is described as follows: Inhibition of human recombinant His-tagged p300 HAT domain expressed in Escherichia coli BL21(DE3) cells using [14C][…] and histone H4 as substrate at 200 uM after 5 mins by scintillation counting. Summed up:
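Single-point screen at 200 µM inhibitor: 5 nM p300, 10 µM [14C]Ac-CoA, 100 µM H4-20 peptide in 50 mM HEPES pH 8.0, EDTA, BSA, DTT, Triton X-100, 2% DMSO, 30 °C. Enzyme-initiated after 5 min equilibration. Radioactivity on P81 paper counted. No-enzyme background subtracted.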

The target in test [7] is Histone acetyltransferase KAT2B (Homo sapiens) (UniProt Q92831). In words: Inhibition of human recombinant His-tagged PCAF HAT domain expressed in Escherichia coli BL21(DE3) cells using [14C][…] and histone H3 as substrate at 200 uM after 5 mins by scintillation counting.
For test [8], the target named is Histone acetyltransferase KAT5 (Rattus norvegicus) (UniProt Q99MK2). In words: Inhibition of Tip60-mediated histone H3 acetylation in rat brain extracts at 30 uM after 15 mins by ELISA. In kind it is tissue-based. In outline:
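Rat brain-region nuclear extracts (Dignam method) at 40 µg/mL final protein. Inhibitor at 30 µM. Histone peptide immobilized via streptavidin, 15 min reaction in HEPES pH 7.4 buffer, anti-acetyl-lysine ELISA. Triplicates for each of two animals. Blank values subtracted.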

Test [9] shares this target. The test is described as follows: Inhibition of Tip60-mediated histone H3 acetylation in rat brain extracts at 30 uM after 15 mins by ELISA.
Test [10] addresses Histone acetyltransferase p300 (Homo sapiens) (UniProt Q09472). The test is described as follows: Inhibition of human recombinant His-tagged p300 HAT domain expressed in Escherichia coli BL21(DE3) cells using [14C][…] and histone H4 as substrate at >200 uM after 5 mins by scintillation counting.
Test [11] concerns the target Histone acetyltransferase KAT2B (Homo sapiens) (UniProt Q92831). In words: Inhibition of human recombinant His-tagged PCAF HAT domain expressed in Escherichia coli BL21(DE3) cells using [14C][…] and histone H3 as substrate at >200 uM after 3.5 mins by scintillation counting.
The target in test [12] is Histone acetyltransferase KAT5 (Homo sapiens) (UniProt Q92993).
Test [13] has the same target. This is another data set of the same source.
The target in test [14] is T1, Histone acetyltransferase KAT8 (Homo sapiens, UniProt Q9H7Z6).
T1 sequence (Q9H7Z6 whole entry): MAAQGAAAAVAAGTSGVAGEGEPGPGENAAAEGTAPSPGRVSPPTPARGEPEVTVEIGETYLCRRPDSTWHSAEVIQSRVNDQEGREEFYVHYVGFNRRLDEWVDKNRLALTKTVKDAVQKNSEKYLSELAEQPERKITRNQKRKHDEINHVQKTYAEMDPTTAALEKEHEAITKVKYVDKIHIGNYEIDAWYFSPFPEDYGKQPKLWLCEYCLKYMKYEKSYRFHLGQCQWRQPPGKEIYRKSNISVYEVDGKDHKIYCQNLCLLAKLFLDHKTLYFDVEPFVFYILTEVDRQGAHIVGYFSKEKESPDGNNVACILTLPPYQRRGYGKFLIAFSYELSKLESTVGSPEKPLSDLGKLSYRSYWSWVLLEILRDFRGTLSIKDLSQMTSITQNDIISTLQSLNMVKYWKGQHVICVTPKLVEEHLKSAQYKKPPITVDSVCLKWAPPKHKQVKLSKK
The test is described as follows: Inhibition of human MOF expressed in Escherichia coli BL21(DE3) cells using [14C]AC-CoA and histone H4 as substrate after 5 mins by scintillation counting.

Molecules are shown by their SMILES. Activity calls are given as the source filed them. No cut-off for these calls is given here.

Chain of Histone acetyltransferase KAT5 (Homo sapiens) (Q92993 whole entry, looked up, the tested form may be a part): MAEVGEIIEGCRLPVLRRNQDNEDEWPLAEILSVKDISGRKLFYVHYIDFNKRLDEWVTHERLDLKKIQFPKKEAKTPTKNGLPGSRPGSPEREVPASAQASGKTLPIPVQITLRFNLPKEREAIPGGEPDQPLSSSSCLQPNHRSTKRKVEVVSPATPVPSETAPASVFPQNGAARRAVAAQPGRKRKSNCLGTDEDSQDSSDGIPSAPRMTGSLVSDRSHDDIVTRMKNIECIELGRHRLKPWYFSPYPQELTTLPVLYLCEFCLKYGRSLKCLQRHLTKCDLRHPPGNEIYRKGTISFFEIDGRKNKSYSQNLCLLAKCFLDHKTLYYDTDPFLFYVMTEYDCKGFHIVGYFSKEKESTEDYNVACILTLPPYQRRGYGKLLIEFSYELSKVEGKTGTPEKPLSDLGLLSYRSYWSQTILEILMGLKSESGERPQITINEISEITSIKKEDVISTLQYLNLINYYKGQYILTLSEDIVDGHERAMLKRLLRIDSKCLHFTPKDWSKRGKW
Chain of Histone acetyltransferase KAT2B (Homo sapiens) (Q92831 whole entry, looked up, the tested form may be a part): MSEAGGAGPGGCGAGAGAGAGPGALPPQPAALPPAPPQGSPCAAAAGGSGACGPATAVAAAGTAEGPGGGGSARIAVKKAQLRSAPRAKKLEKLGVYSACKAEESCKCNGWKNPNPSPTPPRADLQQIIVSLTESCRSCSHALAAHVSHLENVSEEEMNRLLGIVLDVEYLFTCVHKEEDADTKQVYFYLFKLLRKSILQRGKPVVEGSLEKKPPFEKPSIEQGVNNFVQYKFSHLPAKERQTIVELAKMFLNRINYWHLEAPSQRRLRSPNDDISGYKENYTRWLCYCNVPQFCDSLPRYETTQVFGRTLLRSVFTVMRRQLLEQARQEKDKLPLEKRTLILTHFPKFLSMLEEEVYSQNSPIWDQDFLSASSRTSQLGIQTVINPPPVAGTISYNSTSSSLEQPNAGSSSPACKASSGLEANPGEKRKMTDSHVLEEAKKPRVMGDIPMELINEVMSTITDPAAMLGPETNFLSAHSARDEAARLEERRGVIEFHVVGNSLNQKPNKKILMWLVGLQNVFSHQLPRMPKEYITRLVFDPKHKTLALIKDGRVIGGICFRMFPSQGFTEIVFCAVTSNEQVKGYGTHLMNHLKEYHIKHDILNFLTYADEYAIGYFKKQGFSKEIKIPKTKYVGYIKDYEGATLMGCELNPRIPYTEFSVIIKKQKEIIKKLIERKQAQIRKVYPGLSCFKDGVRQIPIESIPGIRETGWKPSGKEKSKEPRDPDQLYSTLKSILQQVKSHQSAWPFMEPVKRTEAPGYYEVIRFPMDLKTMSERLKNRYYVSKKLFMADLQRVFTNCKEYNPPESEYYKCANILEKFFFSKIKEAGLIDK
Chain of Histone acetyltransferase KAT5 (Rattus norvegicus) (Q99MK2 whole entry): as the sequence (Q92993 whole entry, looked up, the tested form may be a part) above, with A175S counted along it
Chain of Histone acetyltransferase p300 (Homo sapiens) (Q09472 whole entry, the tested form may be a part): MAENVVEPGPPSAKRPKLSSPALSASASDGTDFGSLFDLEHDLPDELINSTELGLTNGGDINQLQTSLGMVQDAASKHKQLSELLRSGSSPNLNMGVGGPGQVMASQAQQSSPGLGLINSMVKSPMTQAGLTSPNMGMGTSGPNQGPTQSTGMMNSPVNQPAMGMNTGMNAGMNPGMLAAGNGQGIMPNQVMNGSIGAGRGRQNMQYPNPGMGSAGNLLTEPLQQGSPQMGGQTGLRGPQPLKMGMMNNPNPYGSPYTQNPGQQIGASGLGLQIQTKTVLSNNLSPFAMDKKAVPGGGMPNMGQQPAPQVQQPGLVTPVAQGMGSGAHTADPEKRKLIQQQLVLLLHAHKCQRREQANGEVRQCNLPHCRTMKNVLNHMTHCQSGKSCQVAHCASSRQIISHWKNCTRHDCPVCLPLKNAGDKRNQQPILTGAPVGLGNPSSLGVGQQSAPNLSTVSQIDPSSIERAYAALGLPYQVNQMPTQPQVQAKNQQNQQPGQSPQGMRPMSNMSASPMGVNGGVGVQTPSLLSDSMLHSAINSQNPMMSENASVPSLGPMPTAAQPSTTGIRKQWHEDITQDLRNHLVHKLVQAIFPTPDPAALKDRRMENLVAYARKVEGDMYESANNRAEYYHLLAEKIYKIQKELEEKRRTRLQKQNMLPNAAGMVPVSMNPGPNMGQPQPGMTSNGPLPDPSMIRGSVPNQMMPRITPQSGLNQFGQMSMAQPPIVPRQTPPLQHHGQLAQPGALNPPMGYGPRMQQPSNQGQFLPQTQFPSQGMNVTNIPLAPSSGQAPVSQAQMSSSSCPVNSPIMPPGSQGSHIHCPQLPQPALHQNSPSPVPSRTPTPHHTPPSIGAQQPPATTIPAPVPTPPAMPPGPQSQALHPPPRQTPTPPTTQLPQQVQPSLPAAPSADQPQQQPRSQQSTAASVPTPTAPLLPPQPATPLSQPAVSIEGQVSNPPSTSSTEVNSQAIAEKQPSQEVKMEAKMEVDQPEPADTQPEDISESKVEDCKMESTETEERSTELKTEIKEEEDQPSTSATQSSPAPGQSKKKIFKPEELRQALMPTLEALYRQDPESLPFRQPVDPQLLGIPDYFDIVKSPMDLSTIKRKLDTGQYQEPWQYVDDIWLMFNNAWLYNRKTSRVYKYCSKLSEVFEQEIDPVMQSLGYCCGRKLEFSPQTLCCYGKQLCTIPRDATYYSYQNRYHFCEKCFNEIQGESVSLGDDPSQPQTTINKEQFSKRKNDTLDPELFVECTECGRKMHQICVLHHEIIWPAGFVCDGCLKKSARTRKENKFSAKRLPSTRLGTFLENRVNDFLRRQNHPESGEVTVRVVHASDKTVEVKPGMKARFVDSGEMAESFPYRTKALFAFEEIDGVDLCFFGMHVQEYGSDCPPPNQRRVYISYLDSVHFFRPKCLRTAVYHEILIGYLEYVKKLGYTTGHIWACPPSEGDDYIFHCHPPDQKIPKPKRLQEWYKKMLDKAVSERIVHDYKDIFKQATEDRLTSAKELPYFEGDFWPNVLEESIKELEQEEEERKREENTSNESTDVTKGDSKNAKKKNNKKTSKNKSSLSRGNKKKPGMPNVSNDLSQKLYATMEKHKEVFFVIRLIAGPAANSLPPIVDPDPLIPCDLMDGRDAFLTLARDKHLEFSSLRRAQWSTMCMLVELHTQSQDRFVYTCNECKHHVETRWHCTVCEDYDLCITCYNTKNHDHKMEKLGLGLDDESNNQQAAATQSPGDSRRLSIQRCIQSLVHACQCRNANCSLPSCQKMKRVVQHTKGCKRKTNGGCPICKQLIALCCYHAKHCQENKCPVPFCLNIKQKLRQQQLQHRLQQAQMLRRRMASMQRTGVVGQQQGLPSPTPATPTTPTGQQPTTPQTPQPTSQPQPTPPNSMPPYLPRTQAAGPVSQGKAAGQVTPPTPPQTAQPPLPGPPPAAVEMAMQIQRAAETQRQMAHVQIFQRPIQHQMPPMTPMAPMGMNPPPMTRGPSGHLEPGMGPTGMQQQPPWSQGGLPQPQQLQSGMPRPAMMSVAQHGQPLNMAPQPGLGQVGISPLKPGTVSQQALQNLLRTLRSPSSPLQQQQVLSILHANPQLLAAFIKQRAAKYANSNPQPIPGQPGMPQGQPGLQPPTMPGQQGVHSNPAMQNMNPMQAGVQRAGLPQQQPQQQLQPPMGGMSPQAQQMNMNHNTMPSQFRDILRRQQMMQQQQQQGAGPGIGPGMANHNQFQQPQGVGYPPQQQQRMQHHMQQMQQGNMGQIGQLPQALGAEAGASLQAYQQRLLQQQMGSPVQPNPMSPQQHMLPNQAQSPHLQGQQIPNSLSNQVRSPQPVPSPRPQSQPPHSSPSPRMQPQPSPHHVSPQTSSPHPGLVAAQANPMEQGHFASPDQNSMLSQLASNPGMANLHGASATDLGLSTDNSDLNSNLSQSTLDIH

As for `CCCCCOc1ccc(CCc2cccc(O)c2C(=O)O)cc1`, the inhibition entry in test [1] is “Active”. In addition, the inhibition in [2] and in test [3] was above 50% each time.
On to `CCCCCCCCCCc1cccc(O)c1C(=O)O`, for which the inhibition entry in [1] and in test [4] was “Active” in each case. For the same molecule, the inhibition in [5] was above 76%; in test [6], below 35%; in test [7] it was below 35%; in test [2], above 50%; in test [3] it was above 50%.
For `CC(C)CCCC(C)CCOc1ccc(CCc2cccc(O)c2C(=O)O)cc1` (stereo unspecified), in test [4], the inhibition result is “Active”. Also, the inhibition is above 76% in [5]; below 35% in test [6]; below 35% in test [7]; above 50% in test [2]; above 50% in test [3].
As to `CCCCCCCCCCCCCCCc1cc(O)cc(O)c1C(=O)O`, the inhibition result in test [4] is “Active”. Moreover, the inhibition is above 76% in test [5]; below 35% in test [6]; below 35% in test [7]; above 50% in test [2]; above 50% in test [3].
For `CCCCCCCc1ccc(CCc2cc(O)cc(O)c2C(=O)O)cc1`, in [4], the inhibition entry is “Active”.
With `CCCCCCCCCCCCCC#Cc1ccccc1C(=O)OC`, the inhibition in test [2] and in [3] was above 50% in each case.
As to `C=CC/C=C\C/C=C\CCCCCCCc1cccc(O)c1C(=O)O`, the inhibition result in [1], in test [4], in test [8] and in test [9] was “Active” throughout. Further, the inhibition is above 76% in test [5]; below 20% in test [6]; below 20% in [7]; above 50% in test [2]; 40% in [10]; above 50% in test [3].
Regarding `CCCCCCCOc1ccc(CCc2cccc(O)c2C(=O)O)cc1C(C)=O`, the inhibition entry in test [4] is “Active”. The inhibition in test [2] and in test [3] was above 50% in each case.
Consider `CCCCCOc1ccc(/C=C\c2cccc(O)c2C(=O)O)cc1`, for which the inhibition entry in test [1] is “Active”. The inhibition in test [2] and in test [3] was above 50% throughout.
For `CCCCCCCCCCCCCCCc1ccccc1C(=O)O`, the inhibition in [2] and in test [3] was above 50% throughout.
Consider `CCCCCCCCCCc1cc(O)cc(O)c1C(=O)O`, for which the inhibition in test [5] is above 76%; in test [6] it was below 35%; in test [7] it was below 35%; in test [2], above 50%; in [3] it was above 50%.
Turning to `COCCOc1ccc(CCc2cccc(O)c2C(=O)O)cc1`, the inhibition result in test [5] is “Active”.
For `CCCCCOc1ccc(CCc2cccc(O)c2C(=O)O)cc1C(C)=O`, the inhibition in test [5] is above 76%; in test [6], below 35%; in [7], below 35%; in [2] it was above 50%; in test [3] it was above 50%.
`CCCCCCCCCCCCCCOc1ccc(CCc2cccc(O)c2C(=O)O)cc1`: the inhibition result in test [1] is “Active”. The inhibition in test [2] and in test [3] was above 50% each time.
With `CCCCCOc1ccc(CCc2cccc(O)c2C(=O)O)cc1C(C)O` (stereo unspecified), the inhibition entry in test [5] is “Active”.
For `CCCCCCCc1ccc(CCc2cccc(O)c2C(=O)O)cc1`, the inhibition is 3% in test [11]; 88% in [5]; below 35% in test [6]; below 35% in test [7]; above 50% in test [2]; 30% in test [10]. This molecule displayed an inhibition in [3] above 50%. The inhibition entry in test [4], in [8] and in test [9] was “Active” in each case. Further, the Kii in test [12] turned out to be 572 µM; in test [13], 78 µM. This molecule also displayed an IC50 in [14] of 47 µM.

Source of the values: ChEMBL document CHEMBL1933039, “6-alkylsalicylates are selective Tip60 inhibitors and target the acetyl-CoA binding site” (Eur J Med Chem, 2012).
